Source: ChEMBL document CHEMBL4513216, “Probing the Open Global Health Chemical Diversity Library for Multistage-Active Starting Points for Next-Generation Antimalarials” (ACS Infect Dis, 2020)

Experiment: Toxicity liver stage against HepG2, at 10uM
Format: cell-based
Parameters: test concentration 10 uM, cell line HepG2-A16-CD81EGFP
Details: human, HepG2-A16-CD81EGFP cells; read-out: INHIBITION
In short: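 Uninfected HepG2-A16-CD81EGFP cells, 3 × 10^3 per well, 1536-well, plated on prespotted compound at 10 μM final, parasite-free screening media added to match infected plates; puromycin 10 μM positive, DMSO 0.5% negative; run in parallel with 48 h PbLuc assay at 37 °C, 5% CO2; viability by CellTiter-Glo luminescence, normalized to controls.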

Compound	cytotoxicity at 10 µM
COc1ccc2[nH]cc(C(=O)CNc3nc(C)cs3)c2c1	6.04%
O=C(c1ccc(N2CCCCCC2)nn1)N1CCc2ccccc21	-8.04%
CC(=O)N1N=C(c2ccccc2)OC1C(=O)NCCc1ccc(O)cc1 (stereo not given)	-4%
CC(C)CCNc1nc(C(=O)NC2CC2)cs1	0.461%
CC(=O)N1CC2(CCN(S(=O)(=O)N(C)C)CC2)C2(CCNC2=O)C1 (stereo not given)	-6.9%
CN(C)C(=O)CCC(=O)N1CCC2(CC1)COC2	2.05%
CN1CC2(CCN(Cc3cccnc3)CC2)c2cc(F)ccc21	14%
Cc1nc(N2CCCC2)ncc1-c1cc(O)nc(NCC2CCCO2)n1 (stereo not given)	0.723%
CS(=O)(=O)N1CCC(Cc2cnc(Br)cn2)C1 (stereo not given)	14.5%
CC(C)CC(=O)N1C[C@H]2CCCN(S(=O)(=O)c3ccc(Cl)s3)[C@H]2C1	-1.63%
COCCN1CCCC(Cc2cnc(-c3c(C)nn(C)c3C)cn2)C1 (stereo not given)	-2.56%
COc1ccccc1CC(=O)NC(C)c1nc2cccnc2n1C(C)C (stereo not given)	-43.8%
Cc1cnc(-c2nc(NC3CCCC3)ncc2-c2onc(C)c2C)cn1	-32.5%
Cc1[nH]c2ccc(C(=O)N3C[C@@H](O)[C@H](N4CCOCC4)C3)cc2c1C	-21.3%
CCCC(=O)N1CCC([C@@H]2C[C@H](C(F)(F)F)n3nc(C)cc3N2)CC1	-16.1%
COc1ccccc1C1=NOC(CC2(C(=O)NC(C)C)CCOCC2)C1 (stereo not given)	-20.4%
CC(=O)N1CCc2nc(C3CCN(C(=O)c4ccccc4)C3)ncc2C1 (stereo not given)	-4.76%
Cc1c(C(=O)N2CCOCC2)nnn1-c1ccc2ncccc2c1	-4.87%
CC(C#N)CNC(=O)Nc1ccc(-c2cc[nH]n2)cc1 (stereo not given)	-3.27%
COC(=O)C(C)(C)NC(=O)c1scnc1Cl	-2.31%
CCc1nnc(SC2CCN(c3ccccc3F)C2=O)n1C (stereo not given)	1.77%
Cc1ccc(CNC(=O)NCC(=O)N2CCCC2)c(N2CCCC2)c1	5.84%
COc1c(CNCc2ccc(Cn3cccn3)cc2)c(C)nn1C	35.5%

Compound	cytotoxicity at 10 µM
N#Cc1ccccc1N1CCN(CCC(=O)N2CCOCC2)CC1	10%
O=C(c1ccc(Cl)c(Cl)c1)N1CCCCC1C1OCCO1 (stereo not given)	9.25%
Cc1ccc(C)c(OC2CCN(C(=O)NCC(=O)N3CCCC3)CC2)c1	-5.75%
Cc1noc(CNc2ccc(OC(F)F)cc2OC(F)F)n1	1.85%
Cc1nc(CNC(=O)Nc2ccc3c(c2)CCCC(=O)N3)sc1C	5.06%
CCc1noc(CNc2ccc(F)cc2OCC2CC2)n1	-7.21%
O=C1CCC2(CCNCC2)CN1CCCOc1cccnc1	-13.2%
Cc1ccccc1-n1cc(-c2ccnc(N3CCCC(CN)C3)n2)cn1 (stereo not given)	1.34%
CCn1nc(C(C)C)cc1C(=O)N1CC(OCc2ccccc2F)C1	-4.62%
CSc1cccc(CNC(=O)C2CC(=O)N(CCN(C)C)C2)c1 (stereo not given)	-4.15%
CC(C)c1nc(C2CCCN(C(=O)CCCn3cccn3)C2)no1 (stereo not given)	-1.36%
Cc1nc(CN(C)C2CCN(Cc3cnc(C)s3)C2)no1 (stereo not given)	-4.8%
O=C(c1ccc(N2CCCC2)nc1)N1CCCC(n2cncn2)C1 (stereo not given)	-5.22%
CCC(O)CN1CCN(C(=O)Cc2cc(C)ccc2OC)CC1 (stereo not given)	-30.9%
O=S(=O)(CCCN1CCCCC1Cn1cncn1)c1ccccc1 (stereo not given)	-7.42%
COc1c(CNCc2cccc(C(=O)N(C)C)c2)c(C)nn1C	-16.9%
O=C(COC1CCCCC1)N1CCCC(n2ccnc2)C1 (stereo not given)	-19.7%
CO[C@H]1CCN(C(=O)Cc2ccsc2)[C@@H]2CN(CC3CC3)C[C@H]12	6.35%
CCN1CCC12CCN(C(=O)c1ccsc1)C2 (stereo not given)	-148%
COc1cc(N2C[C@H](C(=O)NCC3CC3)[C@@H]3CCO[C@@H]3C2)ncn1	2.87%
COCc1ncn2c1CN(C(=O)c1cccc3cccnc13)CC2	-19.7%
Cc1ccc(CN2CCC3(CCC(=O)N3CC(=O)N(C)C)CC2)s1	-2.45%
